Measured values from ChEMBL document CHEMBL4270599, “Synthesis of a 3'-C-ethynyl-β-d-ribofuranose purine nucleoside library: Discovery of C7-deazapurine analogs as potent antiproliferative nucleosides” (Eur J Med Chem, 2018).

Assays:
OVCAR-5 = assay: Growth inhibition of human OVCAR5 cells assessed as cell growth at 10^-8 M incubated for 48 hrs by sulforhodamine B assay relative to control; format: functional; settings: OVCAR-5, 48 h, read-out: Activity
NCI-H226 = assay: Growth inhibition of human NCI-H226 cells assessed as cell growth at 10^-6 M incubated for 48 hrs by sulforhodamine B assay relative to control; format: functional; settings: NCI-H226, 48 h, read-out: Activity
A549 [1] = assay: Cytotoxicity against human A549 cells after 48 hrs by SRB assay; format: functional; settings: A549, 48 h; for GI50: read-out: GI50
A549 [2] = assay: Growth inhibition of human A549/ATCC cells assessed as cell growth at 10^-4 M incubated for 48 hrs by sulforhodamine B assay relative to control; format: functional; settings: A549, 48 h, read-out: Activity
DU-145 = assay: Cytotoxicity against human DU145 cells after 48 hrs by SRB assay; format: functional; settings: DU-145, 48 h; for GI50: read-out: GI50; for CC50: read-out: pLC50 (the source's name) (converted)
HCT-116 = assay: Growth inhibition of human HCT116 cells assessed as cell growth at 10^-7 M incubated for 48 hrs by sulforhodamine B assay relative to control; format: functional; settings: HCT-116, 48 h, read-out: Activity
SN12C = assay: Growth inhibition of human SN12C cells assessed as cell growth at 10^-7 M incubated for 48 hrs by sulforhodamine B assay relative to control; format: functional; settings: read-out: Activity
SW-620 [3] = assay: Growth inhibition of human SW620 cells assessed as cell growth at 10^-5 M incubated for 48 hrs by sulforhodamine B assay relative to control; format: functional; settings: SW-620, 48 h, read-out: Activity
RPMI-8226 [4] = assay: Cytotoxicity against human RPMI8226 cells after 48 hrs by SRB assay; format: functional; settings: RPMI-8226, 48 h; for GI50: read-out: GI50; for CC50: read-out: LC50 (the source's name); for TGI: read-out: TGI
OVCAR-4 = assay: Growth inhibition of human OVCAR4 cells assessed as cell growth at 10^-4 M incubated for 48 hrs by sulforhodamine B assay relative to control; format: functional; settings: OVCAR-4, 48 h, read-out: Activity
MDA-MB-435 = assay: Growth inhibition of human MDA-MB-435 cells assessed as cell growth at 10^-7 M incubated for 48 hrs by sulforhodamine B assay relative to control; format: functional; settings: MDA-MB-435, 48 h, read-out: Activity
HL-60(TB) = assay: Growth inhibition of human HL-60(TB) cells assessed as cell growth at 10^-5 M incubated for 48 hrs by sulforhodamine B assay relative to control; format: functional; settings: HL-60, 48 h, read-out: Activity
U-251 = assay: Growth inhibition of human U251 cells assessed as cell growth at 10^-4 M incubated for 48 hrs by sulforhodamine B assay relative to control; format: functional; settings: U-251, 48 h, read-out: Activity
Malme-3M [5] = assay: Growth inhibition of human MALME-3M cells assessed as cell growth at 10^-5 M incubated for 48 hrs by sulforhodamine B assay relative to control; format: functional; settings: read-out: Activity
EKVX [6] = assay: Cytotoxicity against human EKVX cells after 48 hrs by SRB assay; format: functional; settings: for GI50: read-out: GI50; for TGI: read-out: TGI; for CC50: read-out: pLC50 (the source's name) (converted)
SK-OV-3 [7] = assay: Growth inhibition of human SKOV3 cells assessed as cell growth at 10^-7 M incubated for 48 hrs by sulforhodamine B assay relative to control; format: functional; settings: SK-OV-3, 48 h, read-out: Activity
RPMI-8226 [8] = assay: Growth inhibition of human RPMI8226 cells assessed as cell growth at 10^-8 M incubated for 48 hrs by sulforhodamine B assay relative to control; format: functional; settings: RPMI-8226, 48 h, read-out: Activity
ACHN = assay: Growth inhibition of human ACHN cells assessed as cell growth at 10^-7 M incubated for 48 hrs by sulforhodamine B assay relative to control; format: functional; settings: read-out: Activity
TK-10 = assay: Growth inhibition of human TK10 cells assessed as cell growth at 10^-8 M incubated for 48 hrs by sulforhodamine B assay relative to control; format: functional; settings: TK-10, 48 h, read-out: Activity
PC-3 [9] = assay: Cytotoxicity against human PC3 cells after 48 hrs by SRB assay; format: functional; settings: PC-3, 48 h; for GI50: read-out: GI50; for TGI: read-out: TGI
Malme-3M [10] = assay: Growth inhibition of human MALME-3M cells assessed as cell growth at 10^-7 M incubated for 48 hrs by sulforhodamine B assay relative to control; format: functional; settings: read-out: Activity
SK-OV-3 [11] = assay: Growth inhibition of human SKOV3 cells assessed as cell growth at 10^-8 M incubated for 48 hrs by sulforhodamine B assay relative to control; format: functional; settings: SK-OV-3, 48 h, read-out: Activity
CCRF-CEM = assay: Cytotoxicity against human CCRF-CEM cells after 48 hrs by SRB assay; format: functional; settings: for GI50: read-out: GI50
EKVX [12] = assay: Growth inhibition of human EKVX cells assessed as cell growth at 10^-8 M incubated for 48 hrs by sulforhodamine B assay relative to control; format: functional; settings: read-out: Activity
PC-3 [13] = assay: Growth inhibition of human PC3 cells assessed as cell growth at 10^-5 M incubated for 48 hrs by sulforhodamine B assay relative to control; format: functional; settings: PC-3, 48 h, read-out: Activity
[14] = Antiproliferative activity against HMVEC-d cells after 4 days by Coulter counter method; format: cell-based; settings: Homo sapiens, 96 h
How it was run: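 Primary HUVEC, primary HMVEC-d and the HMEC-1 line seeded at 20,000 cells/well in gelatin-coated plates in EC growth medium (EGM2). After overnight incubation, 5-fold compound dilutions added. Cells proliferated four days with compound, then trypsinized and counted by Coulter counter to derive IC₅₀.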

KM12 = assay: Growth inhibition of human KM12 cells assessed as cell growth at 10^-7 M incubated for 48 hrs by sulforhodamine B assay relative to control; format: functional; settings: KM12, 48 h, read-out: Activity
HOP-92 = assay: Growth inhibition of human HOP92 cells assessed as cell growth at 10^-7 M incubated for 48 hrs by sulforhodamine B assay relative to control; format: functional; settings: HOP-92, 48 h, read-out: Activity
SW-620 [15] = assay: Cytotoxicity against human SW620 cells after 48 hrs by SRB assay; format: functional; settings: SW-620, 48 h; for GI50: read-out: GI50
HCC 2998 = assay: Growth inhibition of human HCC2998 cells assessed as cell growth at 10^-6 M incubated for 48 hrs by sulforhodamine B assay relative to control; format: functional; settings: HCC 2998, 48 h, read-out: Activity
COLO 205 = assay: Growth inhibition of human COLO205 cells assessed as cell growth at 10^-5 M incubated for 48 hrs by sulforhodamine B assay relative to control; format: functional; settings: COLO 205, 48 h, read-out: Activity
[16] = read-out: pLC50 (the source's name) (converted)
[17] = read-out: LC50 (the source's name)

SMILES: C#C[C@@]1(O)[C@@H](CO)O[C@@H](n2cc(Br)c3c(N)ncnc32)[C@@H]1O
- growth at 0.01 µM (OVCAR-5): 98 to 99%
- growth at 1 µM (NCI-H226): 27 to 66%
- GI50 (A549 [1]): 0.09 to 0.283 µM
- CC50 (A549 [1]; [16]): > 100 µM
- growth at 100 µM (A549 [2]): 9 to 12%
- GI50 (DU-145): 0.0628 to 0.151 µM
- TGI (DU-145; read-out: TGI): > 100 µM
- CC50 (DU-145): > 100 µM
- TGI (DU-145; read-out: pTGI (converted)): > 100 µM
- growth at 0.1 µM (HCT-116): 2 to 12%
- growth at 0.1 µM (SN12C): 31 to 69%
- growth at 10 µM (SW-620 [3]): 4 to 5%
- GI50 (RPMI-8226 [4]): 0.0673 to 0.242 µM
- CC50 (RPMI-8226 [4]): > 100 µM
- TGI (RPMI-8226 [4]): 0.733 to 0.934 µM
- growth at 100 µM (OVCAR-4): 3 to 15%
- growth at 0.1 µM (MDA-MB-435): 51 to 70%
- growth at 10 µM (HL-60(TB)): -51%
- growth at 100 µM (U-251): 4%
- growth at 10 µM (Malme-3M [5]): 5 to 10%
- GI50 (EKVX [6]): 0.15 to 0.261 µM
- TGI (EKVX [6]): 1.25 to 5.75 µM
- CC50 (EKVX [6]): > 100 µM
- growth at 0.1 µM (SK-OV-3 [7]): 28 to 62%
- growth at 0.01 µM (RPMI-8226 [8]): 95 to 101%
- growth at 0.1 µM (ACHN): 75%
- growth at 0.01 µM (TK-10): 100 to 106%
- GI50 (PC-3 [9]): 0.0477 to 0.167 µM
- TGI (PC-3 [9]): 8.7 to 100 µM
- CC50 (PC-3 [9]; [16]): > 100 µM
- growth at 0.1 µM (Malme-3M [10]): 77 to 79%
- growth at 0.01 µM (SK-OV-3 [11]): 91 to 93%
- GI50 (CCRF-CEM): 0.14 to 0.285 µM
- CC50 (CCRF-CEM; [17]): > 100 µM
- TGI (CCRF-CEM; read-out: TGI): > 100 µM
- TGI (CCRF-CEM; read-out: pTGI): > 100 µM
- growth at 0.01 µM (EKVX [12]): 85%
- growth at 10 µM (PC-3 [13]): 3%
- IC50 [14]: 0.0019 µM
- growth at 0.1 µM (KM12): 49 to 53%
- growth at 0.1 µM (HOP-92): 63 to 78%
- GI50 (SW-620 [15]): 0.0312 to 0.076 µM
- CC50 (SW-620 [15]; [17]): > 100 µM
- TGI (SW-620 [15]; read-out: TGI): > 100 µM
- TGI (SW-620 [15]; read-out: pTGI (converted)): > 100 µM

SMILES: C#C[C@@]1(O)[C@@H](CO)O[C@@H](n2cc(I)c3c(N)ncnc32)[C@@H]1O
- growth at 0.01 µM (OVCAR-5): 79 to 80%
- growth at 1 µM (NCI-H226): 57 to 70%
- GI50 (A549 [1]): 0.297 to 0.589 µM
- CC50 (A549 [1]; [17]): > 100 µM
- TGI (A549 [1]; read-out: TGI): > 100 µM
- TGI (A549 [1]; read-out: pTGI (converted)): > 100 µM
- growth at 100 µM (A549 [2]): 4 to 8%
- GI50 (DU-145): 0.0983 to 0.164 µM
- TGI (DU-145; read-out: TGI): > 100 µM
- CC50 (DU-145): > 100 µM
- TGI (DU-145; read-out: pTGI (converted)): > 100 µM
- growth at 0.1 µM (HCT-116): 22 to 34%
- growth at 0.1 µM (SN12C): 43 to 54%
- growth at 10 µM (SW-620 [3]): 4%
- growth at 1 µM (HCC 2998): 11 to 16%
- GI50 (RPMI-8226 [4]): 0.275 to 0.428 µM
- CC50 (RPMI-8226 [4]): 91.5 to 100 µM
- TGI (RPMI-8226 [4]): 4.57 to 6.65 µM
- growth at 100 µM (OVCAR-4): 9 to 14%
- growth at 0.1 µM (MDA-MB-435): 66 to 73%
- GI50 (EKVX [6]): 0.395 to 0.421 µM
- TGI (EKVX [6]): 4.04 to 7.14 µM
- CC50 (EKVX [6]): > 100 µM
- growth at 0.1 µM (SK-OV-3 [7]): 26 to 40%
- growth at 0.01 µM (RPMI-8226 [8]): 95 to 96%
- growth at 0.1 µM (ACHN): 72%
- growth at 0.01 µM (TK-10): 85 to 94%
- GI50 (PC-3 [9]): 0.0663 to 0.0861 µM
- CC50 (PC-3 [9]; [17]): > 100 µM
- TGI (PC-3 [9]): 14.5 to 100 µM
- growth at 0.1 µM (Malme-3M [10]): 78 to 99%
- growth at 0.01 µM (SK-OV-3 [11]): 60 to 85%
- GI50 (CCRF-CEM): 0.249 to 0.295 µM
- TGI (CCRF-CEM; read-out: TGI): > 100 µM
- CC50 (CCRF-CEM; [16]): > 100 µM
- TGI (CCRF-CEM; read-out: pTGI): > 100 µM
- growth at 0.01 µM (EKVX [12]): 79 to 90%
- growth at 10 µM (PC-3 [13]): 2%
- IC50 [14]: < 0.00128 µM
- growth at 10 µM (COLO 205): -62%
- growth at 0.1 µM (KM12): 49 to 50%
- growth at 0.1 µM (HOP-92): 38 to 70%
- GI50 (SW-620 [15]): 0.0572 to 0.059 µM
- TGI (SW-620 [15]; read-out: TGI): > 100 µM
- CC50 (SW-620 [15]; [16]): > 100 µM
- TGI (SW-620 [15]; read-out: pTGI (converted)): > 100 µM
